Experimental data as given in ChEMBL document CHEMBL1132454 (J Med Chem, 1999).

What was measured:
[1] = molecular target: T1, Norepinephrine transporter (Rattus norvegicus, UniProt Q9WTR4); assay: The compound was tested for binding affinity nisoxatine ligand; IA = inactive
Summary of the method: (§1)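 Rat frontal cortex membranes (male Sprague–Dawley) in 50 mM Tris/120 mM NaCl/5 mM KCl pH 7.4; 8 mg wet tissue with 0.5 nM [3H]nisoxetine, 60 min at 0–4 °C; 1 μM desipramine for nonspecific; filtration, scintillation counting.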

[2] = molecular target: T2, Sodium-dependent dopamine transporter (Rattus norvegicus, UniProt P23977); assay: (§2) Binding affinity Sprague-Dawley rats using [3H]WIN-35428 ligand
Summary of the method: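 Rat caudate-putamen membranes washed in ice-cold Krebs-HEPES pH 7.4, ~0.3% w/v (150–300 μg protein). Drug added 5 min before 1.5 nM [3H]WIN 35,428; 1 h on ice; filtration.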

[3] = molecular target: T3, Sodium-dependent serotonin transporter (Rattus norvegicus, UniProt P31652); assay: Binding affinity against Serotonin transporter in male Sprague-Dawley rats using [3H]paroxetine ligand; IA = inactive
Summary of the method: (§3)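 Frozen rat midbrain membranes in 50 mM Tris, 120 mM NaCl, 5 mM KCl pH 7.4; 1.5 mg wet tissue per tube with 0.2 nM [3H]paroxetine, 90 min at room temperature; nonspecific defined with 1 μM citalopram; filtration and scintillation counting.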

[4] = molecular target: T2, Sodium-dependent dopamine transporter; assay: Inhibition of Dopamine uptake in male Sprague-Dawley rats using [3H]DA ligand
[5] = molecular target: T3, Sodium-dependent serotonin transporter; assay: (§4) Binding affinity against Serotonin transporter in male Sprague-Dawley rats using [3H]paroxetine ligand; summary of the method: as §3
[6] = molecular target: Sigma intracellular receptor 2 (Rattus norvegicus, UniProt Q5U3Y7); assay: The compound was tested for binding affinity of Sigma opioid receptor type 2 in rat liver membranes using [3H]DTG ligand; type: cell membranes, Membrane
Summary of the method: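 σ2 sites: male Sprague–Dawley rat liver membranes (160 μg protein), 5 nM [3H]DTG plus 1 μM dextrallorphan masking σ1, 50 mM Tris-HCl pH 8.0, 120 min at 25 °C; 10 μM haloperidol nonspecific; filtration. IC50 converted to Ki by Cheng–Prusoff.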

[7] = (§5) Binding affinity of Sigma opioid receptor type 1 in Guinea pig brain membranes using [3H]pentazocine ligand; type: cell membranes, Membrane
Summary of the method: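 σ1 sites: guinea pig brain membranes minus cerebella (350–500 μg protein) with 3 nM [3H](+)-pentazocine in 50 mM Tris-HCl pH 8.0, 120 min at 25 °C; 10 μM haloperidol for nonspecific; filtration on polyethyleneimine-soaked filters. IC50 converted to Ki via Cheng–Prusoff.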

[8] = molecular target: T1, Norepinephrine transporter; assay: (§6) The compound was tested for binding affinity nisoxatine ligand; summary of the method: as §1
[9] = molecular target: T1, Norepinephrine transporter; assay: as §6; remark: listed apart in the source
Summary of the method: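 Male Sprague-Dawley rat frontal cortex membranes in 50 mM Tris, 120 mM NaCl, 5 mM KCl, pH 7.4; 8 mg original wet tissue per tube. Incubation with 0.5 nM [3H]nisoxetine for 60 min at 0-4 °C. Nonspecific binding with 1 μM desipramine. Filtration and scintillation counting; Ki from at least three experiments in triplicate.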

[10] = molecular target: T2, Sodium-dependent dopamine transporter; assay: as §2; remark: listed apart in the source
Summary of the method: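 Rat caudate-putamen membranes washed in modified Krebs-HEPES buffer, pH 7.4; 150-300 μg protein per tube. Filtration read-out; Ki by nonlinear least-squares fit; at least three independent experiments.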

[11] = molecular target: T3, Sodium-dependent serotonin transporter; assay: as §4; remark: listed apart in the source
Summary of the method: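 Male Sprague-Dawley rat midbrain membranes in 50 mM Tris, 120 mM NaCl, 5 mM KCl, pH 7.4; 1.5 mg original wet tissue per tube. Incubation with 0.2 nM [3H]paroxetine for 90 min at room temperature. Nonspecific binding with 1 μM citalopram. Filtration and scintillation counting; Ki from at least three experiments in triplicate.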

[12] = as §5; type: cell membranes, Membrane; remark: listed apart in the source
Summary of the method: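 Guinea pig brain membranes (minus cerebella), 350–500 μg protein, with 3 nM [3H](+)-pentazocine in 50 mM Tris-HCl pH 8.0 for 120 min at 25 °C. Nonspecific binding with 10 μM haloperidol. Filtration, then overnight extraction and counting. IC50 from curve fit, converted to Ki by Cheng-Prusoff.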

Sigma intracellular receptor 2, sequence (Q5U3Y7 whole entry, looked up): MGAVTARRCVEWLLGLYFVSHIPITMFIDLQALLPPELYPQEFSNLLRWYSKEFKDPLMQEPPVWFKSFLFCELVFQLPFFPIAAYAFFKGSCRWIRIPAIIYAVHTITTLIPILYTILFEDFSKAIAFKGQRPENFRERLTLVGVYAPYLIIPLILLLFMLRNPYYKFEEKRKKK
T2 sequence (P23977 whole entry): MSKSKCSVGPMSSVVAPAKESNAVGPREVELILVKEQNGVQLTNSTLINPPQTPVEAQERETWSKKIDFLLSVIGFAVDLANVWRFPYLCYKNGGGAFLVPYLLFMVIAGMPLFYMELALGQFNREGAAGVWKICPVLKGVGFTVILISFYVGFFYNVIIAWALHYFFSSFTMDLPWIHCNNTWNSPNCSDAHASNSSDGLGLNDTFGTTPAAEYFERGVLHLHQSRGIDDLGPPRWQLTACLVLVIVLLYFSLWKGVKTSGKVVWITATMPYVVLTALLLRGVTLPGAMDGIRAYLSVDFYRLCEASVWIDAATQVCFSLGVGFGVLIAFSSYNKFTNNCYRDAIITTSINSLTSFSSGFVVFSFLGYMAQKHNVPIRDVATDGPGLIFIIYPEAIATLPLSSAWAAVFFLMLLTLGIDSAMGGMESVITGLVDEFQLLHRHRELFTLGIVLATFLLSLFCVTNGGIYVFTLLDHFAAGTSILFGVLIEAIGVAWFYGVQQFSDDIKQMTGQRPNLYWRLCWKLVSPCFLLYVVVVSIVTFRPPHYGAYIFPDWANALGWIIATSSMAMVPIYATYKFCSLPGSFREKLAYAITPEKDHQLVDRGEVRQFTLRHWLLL
T3 sequence (P31652 whole entry): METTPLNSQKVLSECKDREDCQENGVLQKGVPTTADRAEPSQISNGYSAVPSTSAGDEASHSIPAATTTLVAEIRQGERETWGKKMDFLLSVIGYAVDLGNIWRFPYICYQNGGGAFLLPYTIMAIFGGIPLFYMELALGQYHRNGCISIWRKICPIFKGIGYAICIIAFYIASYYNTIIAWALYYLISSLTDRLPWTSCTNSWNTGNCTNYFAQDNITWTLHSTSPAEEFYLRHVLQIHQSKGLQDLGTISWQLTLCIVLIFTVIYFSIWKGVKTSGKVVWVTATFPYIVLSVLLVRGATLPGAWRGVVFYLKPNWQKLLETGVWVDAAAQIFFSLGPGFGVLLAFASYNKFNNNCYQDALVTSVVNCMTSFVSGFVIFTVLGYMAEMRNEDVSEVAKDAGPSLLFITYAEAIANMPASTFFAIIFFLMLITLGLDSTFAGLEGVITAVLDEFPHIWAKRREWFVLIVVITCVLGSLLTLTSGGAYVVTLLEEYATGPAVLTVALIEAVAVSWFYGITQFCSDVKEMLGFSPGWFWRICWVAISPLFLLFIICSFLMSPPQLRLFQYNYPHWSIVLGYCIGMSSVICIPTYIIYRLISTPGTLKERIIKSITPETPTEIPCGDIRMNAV
T1 sequence (Q9WTR4 whole entry): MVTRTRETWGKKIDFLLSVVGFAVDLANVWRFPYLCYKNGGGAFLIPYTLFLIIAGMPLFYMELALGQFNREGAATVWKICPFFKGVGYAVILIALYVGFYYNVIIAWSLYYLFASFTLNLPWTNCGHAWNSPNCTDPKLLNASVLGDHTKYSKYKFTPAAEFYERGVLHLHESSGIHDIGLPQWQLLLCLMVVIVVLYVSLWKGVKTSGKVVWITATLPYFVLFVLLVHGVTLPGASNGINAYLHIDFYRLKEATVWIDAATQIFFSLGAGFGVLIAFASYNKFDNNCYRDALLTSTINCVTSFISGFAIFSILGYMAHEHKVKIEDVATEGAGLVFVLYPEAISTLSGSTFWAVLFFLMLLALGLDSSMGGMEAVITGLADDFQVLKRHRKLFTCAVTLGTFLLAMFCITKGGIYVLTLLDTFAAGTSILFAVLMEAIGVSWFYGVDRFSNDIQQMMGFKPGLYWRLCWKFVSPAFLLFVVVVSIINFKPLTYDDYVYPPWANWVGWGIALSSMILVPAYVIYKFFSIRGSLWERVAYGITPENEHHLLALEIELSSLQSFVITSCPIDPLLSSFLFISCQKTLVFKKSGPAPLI

Row | Ki [1] | Ki [2] | Ki [3] | IC50 [4] | Ki [5] | Ki [6] | Ki [7] | Ki [8] | Compound | Ki [9] | Ki [10] | Ki [11] | Ki [12]
1 | Not Active | 113000 nM | Not Active | 2770 nM |  |  |  |  | Clc1ccccc1N1CCN(CCCn2c3ccccc3c3ccccc32)CC1 |  |  |  | 
2 |  | 436 nM |  | 472 nM | 373 nM | 230 nM | 552 nM | 9370 nM | C[C@H]1CN(CCCn2c3ccccc3c3ccccc32)C[C@H](C)N1C |  |  |  | 
3 |  | 263 nM |  | 639 nM | 44.5 nM | 145 nM | 104 nM | 2490 nM | C[C@H]1CN(CCCn2c3ccccc3c3ccccc32)C[C@H](C)N1CCCc1ccccc1 |  |  |  | 
4 |  | 813 nM |  | 1060 nM | 13100 nM | 351 nM | 138 nM | 6810 nM | C[C@H]1CN(CCCN(c2ccccc2)c2ccccc2)C[C@H](C)N1 |  |  |  | 
5 |  | 61 nM |  | 36.6 nM | 219 nM | 183 nM | 97.2 nM | 3640 nM | C[C@H]1CN(CCCN(c2ccccc2)c2ccccc2)C[C@H](C)N1CCCc1ccccc1 |  |  |  | 
6 |  | 109 nM |  | 111 nM | 1170 nM | 193 nM | 596 nM | 4580 nM | C[C@H]1CN(CCCn2c3ccccc3c3cc([N+](=O)[O-])ccc32)C[C@H](C)N1 |  |  |  | 
7 |  | 3890 nM |  |  | 1130 nM | 675 nM | 4420 nM | 1300 nM | C[C@H]1CN(CCCn2c3ccc(Br)cc3c3cc(Br)ccc32)C[C@H](C)N1 |  |  |  | 
8 |  | 2400 nM |  |  | 2100 nM | 1660 nM | 5720 nM | 13900 nM | C[C@H]1CN(CCCn2c3ccccc3c3cc(N)ccc32)C[C@H](C)N1 |  |  |  | 
9 |  |  |  |  |  |  |  |  | C[C@@H]1CN(CCCn2c3ccc(Br)cc3c3cc(Br)cc(Br)c32)C[C@@H](C)N1 | 8540 nM | 30300 nM | 1610 nM | > 6000 nM
10 |  | 4930 nM | Not Active | 1820 nM |  |  |  | 4120 nM | c1ccc(N2CCN(CCCn3c4ccccc4c4ccccc43)CC2)cc1 |  |  |  | 
11 |  | 224 nM |  | 140 nM | 825 nM |  |  | 2160 nM | C[C@@H]1CN(CCCn2c3ccccc3c3ccccc32)C[C@H](C)N1 [RIMCAZOLE] |  |  |  | 

Row | Compound | Ki [1] | Ki [2] | Ki [3] | IC50 [4] | Ki [5] | Ki [6] | Ki [7] | Ki [8] | Ki [9] | Ki [10] | Ki [11] | Ki [12]
12 | C[C@H]1CN(CCCn2c3ccc([N+](=O)[O-])cc3c3cc([N+](=O)[O-])ccc32)C[C@H](C)N1 |  |  |  | 3670 nM |  |  |  |  | 3660 nM | 174000 nM | 1850 nM | 
